Results: ChEMBL document CHEMBL1125582, “4-hydroxythiazole inhibitors of 5-lipoxygenase” (J Med Chem, 1991)

How the values were obtained:
[1] = target: T1, Polyunsaturated fatty acid 5-lipoxygenase (Rattus norvegicus) (UniProt P12527); test: The compound was tested for the in vitro inhibition of 5-lipoxygenase (5-lo) from the 20000 g supernatant of RBI-1 cells at a concentration of 32 uM; type: cell-based
T1 sequence (whole entry): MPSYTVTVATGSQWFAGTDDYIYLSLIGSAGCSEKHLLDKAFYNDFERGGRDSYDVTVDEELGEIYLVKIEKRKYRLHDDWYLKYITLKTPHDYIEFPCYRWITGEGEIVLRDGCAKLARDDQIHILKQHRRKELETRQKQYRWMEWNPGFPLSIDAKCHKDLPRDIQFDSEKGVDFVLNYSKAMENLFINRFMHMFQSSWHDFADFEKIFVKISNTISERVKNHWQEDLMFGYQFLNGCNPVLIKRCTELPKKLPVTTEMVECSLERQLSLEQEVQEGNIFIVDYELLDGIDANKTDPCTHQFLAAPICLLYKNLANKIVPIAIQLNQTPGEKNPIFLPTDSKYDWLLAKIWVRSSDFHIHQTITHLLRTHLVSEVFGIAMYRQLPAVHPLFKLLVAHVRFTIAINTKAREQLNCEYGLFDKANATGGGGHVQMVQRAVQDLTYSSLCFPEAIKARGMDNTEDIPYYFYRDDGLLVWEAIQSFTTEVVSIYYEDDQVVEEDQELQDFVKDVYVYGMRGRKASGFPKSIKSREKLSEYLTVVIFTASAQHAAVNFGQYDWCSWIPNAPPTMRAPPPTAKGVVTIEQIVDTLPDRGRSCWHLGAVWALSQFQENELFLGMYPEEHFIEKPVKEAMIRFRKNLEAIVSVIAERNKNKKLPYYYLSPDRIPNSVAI
In short: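 RBL-1 cell homogenate, 20000g supernatant (7.5 × 10⁶ cell equiv/mL), preincubated 20 min at 37 °C with inhibitor or 2% Me₂SO vehicle in pH 6.8 BES/PIPES/EDTA/NaCl/CaCl₂ buffer; reaction started with 66 μM [¹⁴C]arachidonic acid. [¹⁴C]-5-HETE counted by scintillation, corrected by [³H]-5-HETE recovery; percent reduction vs control, single 32 μM concentration.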

[2] = target: T2, Polyunsaturated fatty acid 5-lipoxygenase (Rattus norvegicus, UniProt P12527); test: In vitro inhibition of 5-lipoxygenase (5-lo) from the 20000 g supernatant of RBI-1 cells; type: cell-based
T2 sequence (P12527 whole entry): T1 sequence (whole entry)

[3] = target: T2, Polyunsaturated fatty acid 5-lipoxygenase; test: The compound was tested for the inhibition of 5-lipoxygenase (5-lo) in homogenized rat basophilic leukemia (RBL-1) cells; type: cell-based
In short: (§1)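 20000g supernatant of homogenized RBL-1 cells (7.5 × 10⁶ cell equiv/mL) preincubated 20 min at 37 °C with inhibitor or 2% Me₂SO vehicle in pH 6.8 BES/PIPES buffer with EDTA, NaCl, 0.7 mM CaCl₂. Reaction started with 66 μM [¹⁴C]arachidonic acid. [¹⁴C]-5-HETE counted by scintillation, corrected for [³H]-5-HETE recovery.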

[4] = target: T3, Polyunsaturated fatty acid 5-lipoxygenase (Homo sapiens, UniProt P09917); test: The compound was tested for the inhibition of 5-lipoxygenase (5-lo) in human whole blood (HWBL); type: tissue-based
T3 sequence (P09917 whole entry): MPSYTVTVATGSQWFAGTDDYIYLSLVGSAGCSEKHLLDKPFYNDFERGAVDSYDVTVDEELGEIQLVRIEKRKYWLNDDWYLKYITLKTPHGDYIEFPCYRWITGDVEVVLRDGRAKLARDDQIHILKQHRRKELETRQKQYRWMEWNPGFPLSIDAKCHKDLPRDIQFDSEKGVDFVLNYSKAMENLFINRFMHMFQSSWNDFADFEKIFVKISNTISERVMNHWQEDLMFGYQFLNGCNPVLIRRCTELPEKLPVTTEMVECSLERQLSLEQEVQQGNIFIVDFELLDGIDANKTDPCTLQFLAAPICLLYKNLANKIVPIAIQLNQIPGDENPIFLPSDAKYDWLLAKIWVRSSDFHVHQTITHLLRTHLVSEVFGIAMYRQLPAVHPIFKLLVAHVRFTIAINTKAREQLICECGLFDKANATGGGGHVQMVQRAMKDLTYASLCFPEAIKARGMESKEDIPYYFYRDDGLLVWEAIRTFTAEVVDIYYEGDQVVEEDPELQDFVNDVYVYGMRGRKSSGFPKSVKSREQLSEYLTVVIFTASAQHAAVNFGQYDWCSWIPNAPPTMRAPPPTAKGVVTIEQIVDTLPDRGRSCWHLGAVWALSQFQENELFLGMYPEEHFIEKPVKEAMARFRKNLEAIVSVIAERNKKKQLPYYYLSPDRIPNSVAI
In short: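 Heparinized (20 units/mL) human blood preincubated 15 min at 37 °C with compound or vehicle. Challenged with A23187 in DMSO (final 50 μM) for 30 min, then chilled and centrifuged. Plasma extracted with 4 volumes methanol for at least 2 h at 3 °C. LTB₄ measured by RIA or EIA.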

[5] = target: T2, Polyunsaturated fatty acid 5-lipoxygenase; test: The compound was tested for the in vitro inhibition of 5-lipoxygenase from the 20000 g supernatant of RBI-1 cells; type: cell-based; in short: as §1

**Q.** `COP(=O)(OC)Oc1nc(-c2ccccc2)sc1-c1ccccc1` was tested. Which inhibition [1] did it give?
**A.** 14%

**Q.** How did the IC50 [2] turn out when `CCCOC(=O)Oc1nc(-c2ccccc2)sc1CCC` was run?
**A.** 3.3 µM

**Q.** And the IC50 [3]?
**A.** 1.4 µM

**Q.** What about the IC50 [4] of the same molecule?
**A.** 2.2 µM

**Q.** For `CN(O)C(=O)Cc1sc(-c2ccccc2)nc1O`, which IC50 [5] is on record?
**A.** 4.4 µM
